Source: ChEMBL document CHEMBL1629532, “Design, synthesis, and structure-activity relationships of 3-ethynyl-1H-indazoles as inhibitors of the phosphatidylinositol 3-kinase signaling pathway” (J Med Chem, 2010)

Columns and labels:
[1] = target: Leucine-rich repeat serine/threonine-protein kinase 2 (Homo sapiens) (UniProt Q5S007); assay: Inhibition of LRKK2 at 10 uM
[2] = target: T1, Phosphatidylinositol 4,5-bisphosphate 3-kinase catalytic subunit delta isoform (Homo sapiens, UniProt O00329); assay: Inhibition of PI3Kdelta; details: read-out: I50
T1 sequence (O00329 whole entry): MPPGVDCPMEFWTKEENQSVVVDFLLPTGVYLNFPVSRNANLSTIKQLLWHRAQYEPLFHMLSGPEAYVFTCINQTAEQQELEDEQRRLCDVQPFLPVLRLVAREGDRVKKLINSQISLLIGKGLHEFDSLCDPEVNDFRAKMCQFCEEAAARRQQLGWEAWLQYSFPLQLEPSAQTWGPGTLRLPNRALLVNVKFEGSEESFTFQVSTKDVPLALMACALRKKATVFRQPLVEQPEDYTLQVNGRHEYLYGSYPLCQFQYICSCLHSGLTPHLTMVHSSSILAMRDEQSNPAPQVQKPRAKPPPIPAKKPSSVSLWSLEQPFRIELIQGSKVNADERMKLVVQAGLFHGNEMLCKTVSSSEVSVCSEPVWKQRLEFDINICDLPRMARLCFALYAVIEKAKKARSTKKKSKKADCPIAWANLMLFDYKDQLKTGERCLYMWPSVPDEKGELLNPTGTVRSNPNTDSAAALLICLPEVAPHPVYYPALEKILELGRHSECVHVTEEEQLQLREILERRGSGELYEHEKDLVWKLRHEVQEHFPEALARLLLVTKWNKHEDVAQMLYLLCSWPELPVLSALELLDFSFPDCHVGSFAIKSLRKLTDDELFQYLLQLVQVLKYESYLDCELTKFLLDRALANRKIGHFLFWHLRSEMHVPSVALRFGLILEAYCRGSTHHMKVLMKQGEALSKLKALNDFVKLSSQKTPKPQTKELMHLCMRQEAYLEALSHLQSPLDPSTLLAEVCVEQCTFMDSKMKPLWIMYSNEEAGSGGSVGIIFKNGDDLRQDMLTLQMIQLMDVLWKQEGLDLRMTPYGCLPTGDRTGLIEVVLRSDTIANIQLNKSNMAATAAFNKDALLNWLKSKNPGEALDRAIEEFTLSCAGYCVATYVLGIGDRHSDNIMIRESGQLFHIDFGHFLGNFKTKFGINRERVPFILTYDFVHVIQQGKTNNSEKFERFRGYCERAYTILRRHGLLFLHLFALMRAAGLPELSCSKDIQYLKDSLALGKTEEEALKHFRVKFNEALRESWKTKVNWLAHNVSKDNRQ

[3] = tested on: Platelet-derived growth factor receptor alpha (Homo sapiens), P16234 [T674I]; assay: Inhibition of PDGFRA T674I mutant at 10 uM
[4] = target: Muscle, skeletal receptor tyrosine-protein kinase (Homo sapiens) (UniProt O15146); assay: Inhibition of MUSK at 10 uM
[5] = target: MAP/microtubule affinity-regulating kinase 4 (Homo sapiens) (UniProt Q96L34); assay: Inhibition of MARK4 at 10 uM
HeLa = assay: Growth inhibition of human HeLa cells after 72 hrs by ATPlite assay; assay type: functional
Summary of the method: (§1)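 Cells seeded at about 3000 per well, grown 24 h, then given fresh medium and test compound in triplicate at 0.5 to 100µM in DMSO (0.5% final). Exposure 72 h at 37 °C, 5% CO₂. Viability measured by ATPlite luminescence and normalized to DMSO-treated controls. GI50 obtained by curve fitting. HeLa cultured in DMEM/10% FBS; MCF7, MDA-MB-231 and PC3 cultured in RPMI+GlutaMAX/10% FBS.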

PC-3 = assay: Growth inhibition of human PC3 cells after 72 hrs by ATPlite assay; assay type: functional; details: PC-3, 72 h; summary of the method: as §1
[6] = target: Misshapen-like kinase 1 (Homo sapiens) (UniProt Q8N4C8); assay: Inhibition of MINK1 at 10 uM
[7] = target: Phosphatidylinositol 4,5-bisphosphate 3-kinase catalytic subunit gamma isoform (Homo sapiens, UniProt P48736); assay: Inhibition of PI3Kgamma
[8] = target: Serine/threonine-protein kinase Sgk1 (Homo sapiens) (UniProt O00141); assay: Inhibition of SGK1 at 10 uM
[9] = target: Mitogen-activated protein kinase 9 (Homo sapiens) (UniProt P45984); assay: Inhibition of JNK2 at 10 uM
[10] = Inhibition of DNA-PK at 10 uM

Sequence of Mitogen-activated protein kinase 9 (Homo sapiens) (P45984 whole entry, looked up): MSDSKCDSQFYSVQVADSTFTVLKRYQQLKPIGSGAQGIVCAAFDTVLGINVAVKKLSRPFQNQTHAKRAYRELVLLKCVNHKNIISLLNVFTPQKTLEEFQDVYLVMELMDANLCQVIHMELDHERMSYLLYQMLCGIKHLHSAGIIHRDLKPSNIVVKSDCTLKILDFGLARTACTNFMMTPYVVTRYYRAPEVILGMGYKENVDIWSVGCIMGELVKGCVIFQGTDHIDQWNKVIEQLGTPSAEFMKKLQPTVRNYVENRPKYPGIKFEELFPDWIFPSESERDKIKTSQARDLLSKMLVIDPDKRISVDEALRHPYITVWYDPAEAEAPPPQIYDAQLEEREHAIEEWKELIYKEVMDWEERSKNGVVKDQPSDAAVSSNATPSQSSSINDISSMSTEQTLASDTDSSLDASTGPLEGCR
Sequence of MAP/microtubule affinity-regulating kinase 4 (Homo sapiens) (Q96L34 whole entry): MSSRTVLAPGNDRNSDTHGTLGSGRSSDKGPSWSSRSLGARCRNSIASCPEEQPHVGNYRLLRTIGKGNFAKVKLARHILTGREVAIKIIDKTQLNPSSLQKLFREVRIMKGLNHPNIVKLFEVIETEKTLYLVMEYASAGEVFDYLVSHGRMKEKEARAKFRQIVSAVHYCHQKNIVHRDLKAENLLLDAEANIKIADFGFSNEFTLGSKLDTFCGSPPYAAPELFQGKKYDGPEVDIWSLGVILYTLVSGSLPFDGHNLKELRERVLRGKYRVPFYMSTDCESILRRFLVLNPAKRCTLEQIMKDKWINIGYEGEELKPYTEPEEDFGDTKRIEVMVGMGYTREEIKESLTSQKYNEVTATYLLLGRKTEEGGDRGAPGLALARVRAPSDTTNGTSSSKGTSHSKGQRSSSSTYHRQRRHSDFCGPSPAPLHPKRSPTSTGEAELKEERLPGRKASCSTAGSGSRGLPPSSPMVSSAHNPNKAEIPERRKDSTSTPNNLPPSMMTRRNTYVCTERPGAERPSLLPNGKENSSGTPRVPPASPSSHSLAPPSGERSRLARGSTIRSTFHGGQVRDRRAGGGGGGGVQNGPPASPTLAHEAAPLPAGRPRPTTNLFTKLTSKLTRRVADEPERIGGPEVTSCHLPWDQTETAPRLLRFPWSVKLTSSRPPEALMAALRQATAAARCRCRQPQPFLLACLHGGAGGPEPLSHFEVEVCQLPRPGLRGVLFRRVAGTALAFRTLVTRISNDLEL
Sequence of Serine/threonine-protein kinase Sgk1 (Homo sapiens) (O00141 whole entry): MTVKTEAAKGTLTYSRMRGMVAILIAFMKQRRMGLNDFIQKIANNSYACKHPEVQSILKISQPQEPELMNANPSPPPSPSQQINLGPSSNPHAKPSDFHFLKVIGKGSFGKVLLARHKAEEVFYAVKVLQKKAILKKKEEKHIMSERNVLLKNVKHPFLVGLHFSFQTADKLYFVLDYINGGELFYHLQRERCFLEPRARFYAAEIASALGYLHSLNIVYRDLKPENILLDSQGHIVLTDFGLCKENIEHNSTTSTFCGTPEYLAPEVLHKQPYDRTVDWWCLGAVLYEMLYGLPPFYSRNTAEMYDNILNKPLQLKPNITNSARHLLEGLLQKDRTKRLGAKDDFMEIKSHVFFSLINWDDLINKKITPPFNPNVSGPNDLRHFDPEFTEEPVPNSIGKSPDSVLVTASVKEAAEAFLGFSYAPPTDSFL
Sequence of Platelet-derived growth factor receptor alpha (Homo sapiens), P16234 [T674I] (P16234 whole entry T674I): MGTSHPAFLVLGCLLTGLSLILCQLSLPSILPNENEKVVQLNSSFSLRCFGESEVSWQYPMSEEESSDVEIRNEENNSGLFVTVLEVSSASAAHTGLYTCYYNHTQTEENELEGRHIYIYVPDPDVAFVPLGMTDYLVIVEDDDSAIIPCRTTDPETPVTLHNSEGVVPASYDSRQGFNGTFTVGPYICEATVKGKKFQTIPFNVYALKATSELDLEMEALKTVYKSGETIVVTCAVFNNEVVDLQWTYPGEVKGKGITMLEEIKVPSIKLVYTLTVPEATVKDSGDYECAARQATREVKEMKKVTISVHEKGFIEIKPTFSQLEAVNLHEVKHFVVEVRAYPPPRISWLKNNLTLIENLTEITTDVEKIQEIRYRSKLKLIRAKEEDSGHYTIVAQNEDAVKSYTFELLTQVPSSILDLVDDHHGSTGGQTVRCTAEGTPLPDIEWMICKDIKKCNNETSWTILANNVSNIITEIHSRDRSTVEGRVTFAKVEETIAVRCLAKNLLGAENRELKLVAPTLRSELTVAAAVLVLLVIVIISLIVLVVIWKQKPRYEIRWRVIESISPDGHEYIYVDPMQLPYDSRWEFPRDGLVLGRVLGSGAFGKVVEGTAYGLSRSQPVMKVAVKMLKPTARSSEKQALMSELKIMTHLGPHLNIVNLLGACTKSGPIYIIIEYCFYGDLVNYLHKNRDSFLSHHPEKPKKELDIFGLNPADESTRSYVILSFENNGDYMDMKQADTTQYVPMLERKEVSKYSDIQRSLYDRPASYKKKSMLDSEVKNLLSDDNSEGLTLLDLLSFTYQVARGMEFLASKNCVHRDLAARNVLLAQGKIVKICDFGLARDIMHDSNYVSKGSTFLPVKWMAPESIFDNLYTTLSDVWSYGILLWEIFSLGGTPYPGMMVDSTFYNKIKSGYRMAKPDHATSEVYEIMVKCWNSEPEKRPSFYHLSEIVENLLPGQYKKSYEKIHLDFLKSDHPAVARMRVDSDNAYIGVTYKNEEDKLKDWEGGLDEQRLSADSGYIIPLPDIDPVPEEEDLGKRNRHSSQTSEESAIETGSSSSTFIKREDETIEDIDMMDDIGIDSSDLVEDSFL
Sequence of Misshapen-like kinase 1 (Homo sapiens) (Q8N4C8 whole entry, looked up, canonical isoform): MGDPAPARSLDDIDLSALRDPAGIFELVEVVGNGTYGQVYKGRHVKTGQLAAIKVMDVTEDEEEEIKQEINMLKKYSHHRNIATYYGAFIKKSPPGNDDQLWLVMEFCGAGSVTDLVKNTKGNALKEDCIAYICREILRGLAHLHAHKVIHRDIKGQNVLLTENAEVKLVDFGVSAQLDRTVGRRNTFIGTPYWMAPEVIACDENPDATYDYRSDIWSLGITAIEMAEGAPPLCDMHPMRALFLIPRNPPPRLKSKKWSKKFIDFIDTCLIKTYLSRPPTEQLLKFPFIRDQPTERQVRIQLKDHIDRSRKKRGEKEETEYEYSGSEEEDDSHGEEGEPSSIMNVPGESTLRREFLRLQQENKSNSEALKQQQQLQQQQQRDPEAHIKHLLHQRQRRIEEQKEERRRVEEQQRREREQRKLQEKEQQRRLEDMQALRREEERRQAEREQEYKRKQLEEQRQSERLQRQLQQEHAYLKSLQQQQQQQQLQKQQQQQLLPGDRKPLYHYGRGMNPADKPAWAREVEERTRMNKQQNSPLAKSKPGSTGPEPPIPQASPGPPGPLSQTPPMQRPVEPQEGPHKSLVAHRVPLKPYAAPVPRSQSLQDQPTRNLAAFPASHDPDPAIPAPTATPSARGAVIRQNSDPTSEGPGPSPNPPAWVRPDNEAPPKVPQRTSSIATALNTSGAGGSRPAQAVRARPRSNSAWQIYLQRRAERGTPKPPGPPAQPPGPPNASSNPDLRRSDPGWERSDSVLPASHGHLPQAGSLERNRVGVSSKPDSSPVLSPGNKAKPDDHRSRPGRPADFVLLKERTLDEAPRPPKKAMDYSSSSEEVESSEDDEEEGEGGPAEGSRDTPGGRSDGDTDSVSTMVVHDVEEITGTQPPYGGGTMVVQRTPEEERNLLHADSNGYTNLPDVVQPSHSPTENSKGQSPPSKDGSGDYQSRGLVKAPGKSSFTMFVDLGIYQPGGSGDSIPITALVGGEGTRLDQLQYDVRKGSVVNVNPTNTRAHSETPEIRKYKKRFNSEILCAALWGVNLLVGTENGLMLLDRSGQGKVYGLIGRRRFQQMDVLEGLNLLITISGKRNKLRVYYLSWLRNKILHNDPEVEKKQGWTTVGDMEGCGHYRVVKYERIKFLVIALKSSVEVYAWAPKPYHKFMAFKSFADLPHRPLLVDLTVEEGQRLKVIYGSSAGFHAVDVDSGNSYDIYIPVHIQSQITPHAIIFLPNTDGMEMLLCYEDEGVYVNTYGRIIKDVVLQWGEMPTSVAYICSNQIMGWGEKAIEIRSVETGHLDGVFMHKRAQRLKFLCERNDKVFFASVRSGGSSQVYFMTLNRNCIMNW
Sequence of Muscle, skeletal receptor tyrosine-protein kinase (Homo sapiens) (O15146 whole entry): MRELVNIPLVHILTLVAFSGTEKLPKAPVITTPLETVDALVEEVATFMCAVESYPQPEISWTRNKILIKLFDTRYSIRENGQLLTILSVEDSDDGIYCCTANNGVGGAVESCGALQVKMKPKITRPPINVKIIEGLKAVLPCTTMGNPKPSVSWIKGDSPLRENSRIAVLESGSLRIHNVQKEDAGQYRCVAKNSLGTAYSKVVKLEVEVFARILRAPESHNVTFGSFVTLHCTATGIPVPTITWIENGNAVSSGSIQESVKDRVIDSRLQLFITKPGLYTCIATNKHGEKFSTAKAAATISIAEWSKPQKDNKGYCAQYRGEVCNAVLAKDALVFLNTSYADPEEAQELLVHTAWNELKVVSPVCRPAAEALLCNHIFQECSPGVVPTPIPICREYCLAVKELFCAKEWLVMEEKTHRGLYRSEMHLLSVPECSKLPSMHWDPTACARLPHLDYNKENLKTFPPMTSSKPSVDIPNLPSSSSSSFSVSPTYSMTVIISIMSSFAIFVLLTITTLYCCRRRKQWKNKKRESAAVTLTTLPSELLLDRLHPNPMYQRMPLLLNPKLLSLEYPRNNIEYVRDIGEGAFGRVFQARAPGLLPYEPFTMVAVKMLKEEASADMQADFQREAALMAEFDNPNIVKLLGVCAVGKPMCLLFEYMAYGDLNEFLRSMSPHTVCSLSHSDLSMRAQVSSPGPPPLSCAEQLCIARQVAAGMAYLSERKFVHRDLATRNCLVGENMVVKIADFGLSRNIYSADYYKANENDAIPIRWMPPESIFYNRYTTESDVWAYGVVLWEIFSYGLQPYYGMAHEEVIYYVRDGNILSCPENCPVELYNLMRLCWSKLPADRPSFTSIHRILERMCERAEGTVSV

inhibition [1]: > 50% | IC50 [2]: 39 µM | inhibition [3]: > 50% | inhibition [4]: > 50% | inhibition [5]: > 50% | GI50 (HeLa): 2.53 µM | GI50 (PC-3): 2.43 µM | inhibition [6]: > 50% | IC50 [7]: 40 µM | inhibition [8]: > 50% | inhibition [9]: > 50% | inhibition [10]: > 50%
SMILES: C(#Cc1n[nH]c2ccccc12)c1ccncc1
